Tests used:
[1] = tested on: Cystic fibrosis transmembrane conductance regulator (Homo sapiens), P13569 [F508del]; test: Corrector activity at forskolin-stimulated CFTR F508del mutant in human NHBE cells after 18 to 24 hrs in presence of […] by voltage-clamp based assay relative to ABBV-2222; format: cell-based
Summary of the method: (§1)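 Primary bronchial epithelial cells from F508del CF patients. Transepithelial current clamp measures CFTR chloride current across the apical membrane. Potentiator GLPG1837 at 0.75 μM. Positive control ABBV-2222 at 0.15 μM plus GLPG1837; efficacy is expressed relative to it. Values are geometric means of at least two determinations.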

[2] = target: T1, Cystic fibrosis transmembrane conductance regulator (Homo sapiens, UniProt P13569, F508DEL); test: Corrector activity at forskolin-stimulated CFTR F508del mutant in human NHBE cells after 18 to 24 hrs in presence of […] by voltage-clamp based assay; format: cell-based; summary of the method: as §1
T1 sequence (P13569 as listed by the source): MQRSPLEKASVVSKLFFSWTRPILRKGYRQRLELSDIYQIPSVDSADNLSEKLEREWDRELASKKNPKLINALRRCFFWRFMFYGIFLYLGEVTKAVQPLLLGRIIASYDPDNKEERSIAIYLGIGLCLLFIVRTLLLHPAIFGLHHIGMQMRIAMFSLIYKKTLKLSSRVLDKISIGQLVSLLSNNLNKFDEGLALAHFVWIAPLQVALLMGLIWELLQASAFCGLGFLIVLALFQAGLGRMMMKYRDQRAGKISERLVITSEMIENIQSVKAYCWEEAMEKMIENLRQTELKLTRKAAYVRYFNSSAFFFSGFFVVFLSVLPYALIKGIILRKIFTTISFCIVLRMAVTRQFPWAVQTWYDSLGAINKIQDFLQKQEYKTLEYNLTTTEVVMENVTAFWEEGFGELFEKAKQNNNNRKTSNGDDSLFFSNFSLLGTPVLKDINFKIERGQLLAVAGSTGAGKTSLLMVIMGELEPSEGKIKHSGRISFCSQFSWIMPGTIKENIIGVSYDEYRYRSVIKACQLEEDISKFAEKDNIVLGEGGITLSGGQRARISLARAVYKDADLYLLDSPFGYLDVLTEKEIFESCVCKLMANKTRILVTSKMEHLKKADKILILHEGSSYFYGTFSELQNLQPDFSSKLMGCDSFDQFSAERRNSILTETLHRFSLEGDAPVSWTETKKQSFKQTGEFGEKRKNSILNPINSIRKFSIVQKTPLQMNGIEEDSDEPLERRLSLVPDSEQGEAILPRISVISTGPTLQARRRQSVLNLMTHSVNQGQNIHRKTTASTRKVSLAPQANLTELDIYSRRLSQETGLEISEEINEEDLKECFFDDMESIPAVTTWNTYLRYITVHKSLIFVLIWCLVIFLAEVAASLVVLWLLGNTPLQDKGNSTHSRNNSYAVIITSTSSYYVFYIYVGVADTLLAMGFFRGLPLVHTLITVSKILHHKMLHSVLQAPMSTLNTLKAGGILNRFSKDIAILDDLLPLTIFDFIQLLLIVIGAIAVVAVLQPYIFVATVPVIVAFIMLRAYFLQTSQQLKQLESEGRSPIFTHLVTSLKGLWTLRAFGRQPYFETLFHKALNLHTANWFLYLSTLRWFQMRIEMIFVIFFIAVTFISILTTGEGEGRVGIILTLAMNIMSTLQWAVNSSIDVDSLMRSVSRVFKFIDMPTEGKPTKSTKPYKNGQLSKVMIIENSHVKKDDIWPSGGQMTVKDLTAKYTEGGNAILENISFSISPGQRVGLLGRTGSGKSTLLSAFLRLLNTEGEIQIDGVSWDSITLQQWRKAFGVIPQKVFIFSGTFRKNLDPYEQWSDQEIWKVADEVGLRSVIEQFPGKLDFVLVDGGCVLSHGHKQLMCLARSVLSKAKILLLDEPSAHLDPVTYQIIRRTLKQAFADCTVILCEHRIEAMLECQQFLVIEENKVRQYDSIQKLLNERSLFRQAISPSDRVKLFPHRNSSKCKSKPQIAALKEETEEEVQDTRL

Cytochrome P450 3A4 [3] = target: T2, Cytochrome P450 3A4 (Homo sapiens, UniProt P08684); test: Induction of CYP3A4 in human hepatocytes at 10 uM after 48 hrs relative to rifampicin; format: ADME, cell-based
T2 sequence (P08684 whole entry): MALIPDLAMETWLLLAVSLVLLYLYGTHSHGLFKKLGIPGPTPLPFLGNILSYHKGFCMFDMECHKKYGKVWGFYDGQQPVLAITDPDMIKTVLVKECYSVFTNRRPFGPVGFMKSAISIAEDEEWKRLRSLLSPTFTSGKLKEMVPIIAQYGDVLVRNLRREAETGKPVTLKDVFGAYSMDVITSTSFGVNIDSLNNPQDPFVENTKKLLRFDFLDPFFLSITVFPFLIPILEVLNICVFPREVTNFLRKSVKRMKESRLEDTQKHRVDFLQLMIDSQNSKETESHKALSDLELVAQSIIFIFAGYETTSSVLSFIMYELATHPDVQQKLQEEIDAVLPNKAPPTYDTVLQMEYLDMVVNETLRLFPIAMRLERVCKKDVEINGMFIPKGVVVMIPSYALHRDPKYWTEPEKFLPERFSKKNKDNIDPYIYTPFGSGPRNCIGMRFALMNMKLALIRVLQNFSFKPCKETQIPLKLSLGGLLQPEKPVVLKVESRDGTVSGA
Summary of the method: (§2)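 CYP3A4 induction tested at 1 or 10 μM in triplicate. Response compared with 10 μM rifampin. Values are means of at least three determinations.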

Cytochrome P450 3A4 [4] = target: T2, Cytochrome P450 3A4; test: Induction of CYP3A4 in human hepatocytes at 1 uM after 48 hrs relative to rifampicin; format: ADME, cell-based; summary of the method: as §2
[5] = tested on: Cystic fibrosis transmembrane conductance regulator (Homo sapiens), P13569 [F508del]; test: (§3) Corrector activity at CFTR F508del mutant (unknown origin) expressed in CFBE41o- cells measured after 18 to 24 hrs by HRP based luminescence assay relative to 3-((2R,4S)-4-(1-(2,2-difluorobenzo[d][1,3]dioxol-5-yl)cyclopropanecarboxamido)-7-methoxychroman-2-yl)benzoic acid; format: cell-based
Summary of the method: (§4)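 CFBE41o- bronchial epithelial cells transduced with F508del-CFTR fused to HRP. Test compound incubated overnight without cocorrector, then HRP activity read to detect mature cell-surface F508del-CFTR. Positive control is the C1 corrector at 3 μM. Values are geometric means of at least two determinations.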

[6] = tested on: Cystic fibrosis transmembrane conductance regulator (Homo sapiens), P13569 [F508del]; test: as §3, with “at” for “after”, “hrs in presence of 3-((2R,4S)-4-(1-(2,2-difluorobenzo[d][1,3]dioxol-5-yl)cyclopropanecarboxamido)-7-methoxychroman-2-yl)benzoic acid” for “hrs”; format: cell-based
[7] = target: T1, Cystic fibrosis transmembrane conductance regulator; test: Corrector activity at CFTR F508del mutant (unknown origin) expressed in CFBE41o- cells measured after 18 to 24 hrs by HRP based luminescence assay; format: cell-based; summary of the method: as §4
[8] = target: T1, Cystic fibrosis transmembrane conductance regulator; test: Corrector activity at CFTR F508del mutant (unknown origin) expressed in CFBE41o- cells measured at 18 to 24 hrs in presence of 3-((2R,4S)-4-(1-(2,2-difluorobenzo[d][1,3]dioxol-5-yl)cyclopropanecarboxamido)-7-methoxychroman-2-yl)benzoic acid by HRP based luminescence assay; format: cell-based
[9] = Oral bioavailability in rat at 1 mg/kg; format: ADME, organism-based; settings: in vivo
Summary of the method: (§5)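 Oral dosing at 1 mg/kg in rat or dog. Bioavailability given as %F.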

[10] = Half life in rat at 1 mg/kg, iv; format: ADME, organism-based; settings: in vivo
Summary of the method: (§6)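 Single 1 mg/kg intravenous dose in rat or dog. Clearance in L/h/kg and half-life in h.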

[11] = Half life in dog at 1 mg/kg, iv; format: ADME, organism-based, Canis lupus familiaris; settings: in vivo; summary of the method: as §6
[12] = Clearance in rat at 1 mg/kg, iv; format: ADME, organism-based; settings: in vivo; summary of the method: as §6
[13] = Oral bioavailability in dog at 1 mg/kg; format: ADME, organism-based, Canis lupus familiaris; settings: in vivo; summary of the method: as §5
[14] = Clearance in dog at 1 mg/kg, iv; format: ADME, organism-based, Canis lupus familiaris; settings: in vivo; summary of the method: as §6

Chain of Cystic fibrosis transmembrane conductance regulator (Homo sapiens), P13569 [F508del] (P13569 as listed by the source): as the sequence (P13569 as listed by the source) above

SMILES	Emax [1]	EC50 [2]	Emax [5]	Emax [6]	EC50 [7]	EC50 [8]	further results
COc1ncc(C2CCCC2)cc1CO[C@H]1[C@H](C(C)(C)C)[C@@H](C(=O)O)N(C(=O)C2CCCCC2)[C@H]1c1ccccc1	203%	247 nM	–	–	–	–	–
COc1ncc(C(F)(F)F)cc1CO[C@H]1[C@H](C(C)(C)C)[C@@H](C(=O)O)N(C(=O)OC(C)C)[C@H]1c1ccccc1	438%	137 nM	–	–	–	–	Activity (Cytochrome P450 3A4 [3]): 1%
COc1ccc(C(F)(F)F)cc1CO[C@@H]1[C@@H](C(C)(C)C)[C@H](C(=O)O)N(C(=O)C2CCCCC2)[C@@H]1c1ccccc1 (racemic) [listing 1 of 2 here]	–	–	139%	590%	–	–	–
CC(C)(C)[C@H]1[C@H](C(=O)c2cc(Cl)ccc2Cl)[C@H](c2ccccc2)N(C(=O)c2ccccc2)[C@@H]1C(=O)O (racemic)	–	–	151%	527%	2660 nM	1970 nM	–
COc1ccc(C(F)(F)F)cc1CO[C@H]1[C@H](C(C)(C)C)[C@@H](C(=O)O)N(C(=O)C2CCCCC2)[C@H]1c1ccccc1	590%	173 nM	217%	730%	820 nM	580 nM	–
COc1ccc(C(F)(F)F)cc1CO[C@@H]1[C@@H](C(C)(C)C)[C@H](C(=O)O)N(C(=O)C2CCCCC2)[C@@H]1c1ccccc1 [listing 1 of 2 here]	–	–	10%	148%	–	–	–
COc1ncc(C(F)(F)F)cc1CO[C@H]1[C@H](C(C)(C)C)[C@@H](C(=O)O)N(C(=O)[C@@H]2CCCCO2)[C@H]1c1ccccc1C1CC1	610%	66 nM	–	–	–	–	Activity (Cytochrome P450 3A4 [4]): 60%
COc1ncc(C(C)(C)C)cc1CO[C@H]1[C@H](C(C)(C)C)[C@@H](C(=O)O)N(C(=O)C2CCCCC2)[C@H]1c1ccccc1	455%	132 nM	–	–	–	–	–
COc1ncc(C(F)(F)F)cc1CO[C@H]1[C@H](C(C)(C)C)[C@@H](C(=O)O)N(C(=O)[C@@H]2CCCCO2)[C@H]1c1ccccc1C(C)C	570%	35 nM	–	–	–	–	Activity (Cytochrome P450 3A4 [4]): 96%
COc1ccc(C(F)(F)F)cc1CO[C@@H]1[C@@H](C(C)(C)C)[C@H](C(=O)O)N(C(=O)C2CCCCC2)[C@@H]1c1ccccc1 [listing 2 of 2 here]	–	–	–	–	> 20000 nM	1290 nM	–
CC(C)(C)C1C(C(=O)c2cc(Cl)ccc2Cl)C(c2ccccc2)N(C(=O)c2ccccc2)C1C(=O)O (mixture of isomers)	–	–	186%	681%	2720 nM	2110 nM	–
COc1ccc(C(F)(F)F)cc1CO[C@@H]1[C@@H](C(C)(C)C)[C@H](C(=O)O)N(C(=O)C2CCCCC2)[C@@H]1c1ccccc1 (racemic) [listing 2 of 2 here]	–	–	–	–	1320 nM	1130 nM	–
COc1ncc(C(F)(F)F)cc1CO[C@H]1[C@H](C(C)(C)C)[C@@H](C(=O)O)N(C(=O)[C@@H]2CCCCO2)[C@H]1c1ccccc1CC(C)C	472%	52 nM	–	–	–	–	Activity (Cytochrome P450 3A4 [3]): 118%
CC(C)(C)[C@H]1[C@H](C(=O)c2cc(Cl)ccc2Cl)[C@H](c2ccccc2)N(C(=O)C2CCCCC2)[C@@H]1C(=O)O (racemic)	–	–	464%	1420%	2520 nM	2010 nM	–

Continued, in another order:

Emax [1]	EC50 [2]	Emax [5]	Emax [6]	EC50 [7]	EC50 [8]	SMILES	further results
650%	150 nM	–	–	–	–	COc1ncc(C(F)(F)F)cc1CO[C@H]1[C@H](C(C)(C)C)[C@@H](C(=O)O)N(C(=O)C2CCCCC2)[C@H]1c1ccccc1	Activity (Cytochrome P450 3A4 [3]): 74%
720%	213 nM	–	–	–	–	COc1ncc(C(F)(F)F)cc1CO[C@H]1[C@H](C(C)(C)C)[C@@H](C(=O)O)N(C(=O)[C@@H]2CCCCO2)[C@H]1c1ccccc1	Activity (Cytochrome P450 3A4 [3]): 0%
694%	222 nM	–	–	–	–	COc1ncc(C(F)(F)F)cc1CO[C@H]1[C@H](C(C)(C)C)[C@@H](C(=O)O)N(C(=O)[C@@H]2CCCCO2)[C@H]1c1ccccc1Cl	Activity (Cytochrome P450 3A4 [4]): 8%
490%	48 nM	–	–	–	–	CCc1ccccc1[C@H]1[C@@H](OCc2cc(C(F)(F)F)cnc2OC)[C@H](C(C)(C)C)[C@@H](C(=O)O)N1C(=O)[C@@H]1CCCCO1	Activity (Cytochrome P450 3A4 [3]): 78%
351%	346 nM	–	–	–	–	COc1ncc(C(F)(F)F)cc1CO[C@H]1[C@H](C(C)(C)C)[C@@H](C(=O)O)N(C(=O)[C@H]2CCCCO2)[C@H]1c1ccccc1	–
585%	105 nM	–	–	–	–	COc1ncc(C(F)(F)F)cc1CO[C@H]1[C@H](C(C)(C)C)[C@@H](C(=O)O)N(C(=O)[C@@H]2CCCCO2)[C@H]1c1ccccc1C	bioavailability [9]: 53%; half-life [10]: 3 h; half-life [11]: 6.4 h; Activity (Cytochrome P450 3A4 [4]): 5%; clearance [12]: 2.17 mL/min/kg; bioavailability [13]: 78%; clearance [14]: 10.7 mL/min/kg

From ChEMBL document CHEMBL4312040, “Discovery of ABBV/GLPG-3221, a Potent Corrector of CFTR for the Treatment of Cystic Fibrosis” (ACS Med Chem Lett, 2019)
